Reference: BindingDB's records for doi:10.1016/j.bmcl.2007.03.055 (Pharmacopeia Drug Discovery, 2007)
pIC50: −log10 of the molar value.

Molecular target: Amyloid-beta precursor protein (Homo sapiens, UniProt P05067)
Test: Inhibition of gamma-secretase
Summary of the method: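 Membrane preparation (5.0 µg total protein, in 20 mM Hepes pH 5.0, 5 mM EDTA) incubated 2 h at 37 °C with compound serially diluted in DMSO then in start buffer (Hepes pH 7.5, 5 mM EDTA); 2% DMSO final. Quenched with Tris/NaCl/BSA/Triton mix carrying biotin-W02 and Europium-labelled G2-10 (both Aβ40-specific) plus allophycocyanin-streptavidin. Signal developed 2–16 h at room temperature; HTRF at 665 nm. IC50 as mean of ≥2 determinations.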

Chain of Amyloid-beta precursor protein (P05067 whole entry): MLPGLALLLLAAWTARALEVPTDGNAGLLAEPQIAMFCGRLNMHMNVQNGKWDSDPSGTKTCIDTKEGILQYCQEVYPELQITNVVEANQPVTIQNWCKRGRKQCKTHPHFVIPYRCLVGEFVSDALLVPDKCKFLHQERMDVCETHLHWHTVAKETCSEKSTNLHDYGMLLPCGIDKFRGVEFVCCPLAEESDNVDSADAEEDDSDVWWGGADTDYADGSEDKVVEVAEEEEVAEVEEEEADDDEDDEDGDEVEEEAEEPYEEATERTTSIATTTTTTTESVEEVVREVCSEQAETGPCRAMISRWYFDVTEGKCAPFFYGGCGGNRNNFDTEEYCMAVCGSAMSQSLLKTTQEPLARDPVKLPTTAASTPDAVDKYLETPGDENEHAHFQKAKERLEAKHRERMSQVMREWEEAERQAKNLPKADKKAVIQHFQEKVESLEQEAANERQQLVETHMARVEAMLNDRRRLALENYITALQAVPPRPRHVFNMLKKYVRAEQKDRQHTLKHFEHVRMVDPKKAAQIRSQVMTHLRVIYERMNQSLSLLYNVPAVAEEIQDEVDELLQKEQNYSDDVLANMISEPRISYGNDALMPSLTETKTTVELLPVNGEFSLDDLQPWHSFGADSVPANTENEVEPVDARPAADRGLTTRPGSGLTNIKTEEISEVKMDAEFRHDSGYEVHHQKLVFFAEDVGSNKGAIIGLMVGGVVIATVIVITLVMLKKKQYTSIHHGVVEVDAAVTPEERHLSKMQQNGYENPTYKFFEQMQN

SMILES | pIC50
CN1CCCC1CCNC(=O)OCCCC1CCc2ccccc2N1S(=O)(=O)c1ccc(Cl)cc1 (stereo unspecified) [3-(1-(4-chlorophenylsulfonyl)-1,2,3,4-tetrahydroquinolin-2-yl)propyl 2-(1-methylpyrrolidin-2-yl)ethylcarbamate] | 6.66
CN1CCCC1CCNC(=O)OC[C@H]1CC[C@@H](c2ccccc2)N1S(=O)(=O)c1ccc(Cl)cc1 (stereo partly drawn) [((2R,5S)-1-(4-chlorophenylsulfonyl)-5-phenylpyrrolidin-2-yl)methyl 2-(1-methylpyrrolidin-2-yl)ethylcarbamate] | 6.22
O=C(OC[C@H]1CC[C@@H](c2ccccc2)N1S(=O)(=O)c1ccc(Cl)cc1)N1CCN(CCO)CC1 [((2R,5S)-1-(4-chlorophenylsulfonyl)-5-phenylpyrrolidin-2-yl)methyl 4-(2-hydroxyethyl)piperazine-1-carboxylate] | 6.27
O=C(OCCCC1CCc2ccccc2N1S(=O)(=O)c1ccc(Cl)cc1)N1CCN(C2CCCCC2)CC1 (stereo unspecified) [3-(1-(4-chlorophenylsulfonyl)-1,2,3,4-tetrahydroquinolin-2-yl)propyl 4-cyclohexylpiperazine-1-carboxylate] | 6.74

The next lines start with the values.

pIC50 | SMILES
6.55 | O=C(NCCCn1ccnc1)OCCC1CCc2ccccc2N1S(=O)(=O)c1ccc(Cl)cc1 (stereo unspecified) [2-(1-(4-chlorophenylsulfonyl)-1,2,3,4-tetrahydroquinolin-2-yl)ethyl 3-(1H-imidazol-1-yl)propylcarbamate]
7.07 | O=C(NCCCn1ccnc1)OCCCC1CCc2ccccc2N1S(=O)(=O)c1ccc(Cl)cc1 (stereo unspecified) [3-(1-(4-chlorophenylsulfonyl)-1,2,3,4-tetrahydroquinolin-2-yl)propyl 3-(1H-imidazol-1-yl)propylcarbamate]
